Publication PMC11865470 (Communications Biology, 2025)

Columns and labels:
Format in all cases: cell-based
mouse Otop2 (mOtop2) = target: T1, mouse Otop2 (mOtop2) (Mus musculus, UniProt Q80SX5); test: whole-cell patch-clamp, pH 5.5-evoked currents; conditions: 10 μM
T1 sequence (Q80SX5 1-563): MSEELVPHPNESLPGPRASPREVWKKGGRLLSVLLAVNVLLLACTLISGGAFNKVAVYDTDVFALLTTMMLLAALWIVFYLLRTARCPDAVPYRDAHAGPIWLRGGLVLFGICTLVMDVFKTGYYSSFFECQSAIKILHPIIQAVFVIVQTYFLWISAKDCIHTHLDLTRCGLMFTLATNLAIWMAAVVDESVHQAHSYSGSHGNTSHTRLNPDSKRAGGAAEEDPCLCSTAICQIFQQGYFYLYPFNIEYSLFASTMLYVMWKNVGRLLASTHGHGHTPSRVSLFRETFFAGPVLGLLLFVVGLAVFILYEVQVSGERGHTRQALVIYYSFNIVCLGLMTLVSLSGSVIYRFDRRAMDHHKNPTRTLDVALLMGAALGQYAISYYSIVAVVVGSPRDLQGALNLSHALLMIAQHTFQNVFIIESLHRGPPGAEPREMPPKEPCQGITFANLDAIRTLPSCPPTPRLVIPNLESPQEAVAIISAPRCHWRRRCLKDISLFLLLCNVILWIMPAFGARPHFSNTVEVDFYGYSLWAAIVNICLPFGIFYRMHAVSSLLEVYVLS
Method in brief: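 Channel plasmid (2.5 μg) was co-transfected with EGFP plasmid (0.5 μg) using Lipofectamine 2000 into PAC-knockout HEK293T cells. Whole-cell recording 16–24 h after seeding, with Cs-aspartate pipette solution (pH 7.3). Currents evoked by pH 5.5 bath (160 mM NMDG-Cl, 2 mM CaCl2, 10 mM MES); test compound 10 μM.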

NaV1.2 = NaV1.2 (Rattus norvegicus, UniProt P04775); test: whole-cell patch-clamp, off-target channel, 10 μM compound; conditions: vs 0.1% DMSO
Sequence of NaV1.2 (P04775 whole entry): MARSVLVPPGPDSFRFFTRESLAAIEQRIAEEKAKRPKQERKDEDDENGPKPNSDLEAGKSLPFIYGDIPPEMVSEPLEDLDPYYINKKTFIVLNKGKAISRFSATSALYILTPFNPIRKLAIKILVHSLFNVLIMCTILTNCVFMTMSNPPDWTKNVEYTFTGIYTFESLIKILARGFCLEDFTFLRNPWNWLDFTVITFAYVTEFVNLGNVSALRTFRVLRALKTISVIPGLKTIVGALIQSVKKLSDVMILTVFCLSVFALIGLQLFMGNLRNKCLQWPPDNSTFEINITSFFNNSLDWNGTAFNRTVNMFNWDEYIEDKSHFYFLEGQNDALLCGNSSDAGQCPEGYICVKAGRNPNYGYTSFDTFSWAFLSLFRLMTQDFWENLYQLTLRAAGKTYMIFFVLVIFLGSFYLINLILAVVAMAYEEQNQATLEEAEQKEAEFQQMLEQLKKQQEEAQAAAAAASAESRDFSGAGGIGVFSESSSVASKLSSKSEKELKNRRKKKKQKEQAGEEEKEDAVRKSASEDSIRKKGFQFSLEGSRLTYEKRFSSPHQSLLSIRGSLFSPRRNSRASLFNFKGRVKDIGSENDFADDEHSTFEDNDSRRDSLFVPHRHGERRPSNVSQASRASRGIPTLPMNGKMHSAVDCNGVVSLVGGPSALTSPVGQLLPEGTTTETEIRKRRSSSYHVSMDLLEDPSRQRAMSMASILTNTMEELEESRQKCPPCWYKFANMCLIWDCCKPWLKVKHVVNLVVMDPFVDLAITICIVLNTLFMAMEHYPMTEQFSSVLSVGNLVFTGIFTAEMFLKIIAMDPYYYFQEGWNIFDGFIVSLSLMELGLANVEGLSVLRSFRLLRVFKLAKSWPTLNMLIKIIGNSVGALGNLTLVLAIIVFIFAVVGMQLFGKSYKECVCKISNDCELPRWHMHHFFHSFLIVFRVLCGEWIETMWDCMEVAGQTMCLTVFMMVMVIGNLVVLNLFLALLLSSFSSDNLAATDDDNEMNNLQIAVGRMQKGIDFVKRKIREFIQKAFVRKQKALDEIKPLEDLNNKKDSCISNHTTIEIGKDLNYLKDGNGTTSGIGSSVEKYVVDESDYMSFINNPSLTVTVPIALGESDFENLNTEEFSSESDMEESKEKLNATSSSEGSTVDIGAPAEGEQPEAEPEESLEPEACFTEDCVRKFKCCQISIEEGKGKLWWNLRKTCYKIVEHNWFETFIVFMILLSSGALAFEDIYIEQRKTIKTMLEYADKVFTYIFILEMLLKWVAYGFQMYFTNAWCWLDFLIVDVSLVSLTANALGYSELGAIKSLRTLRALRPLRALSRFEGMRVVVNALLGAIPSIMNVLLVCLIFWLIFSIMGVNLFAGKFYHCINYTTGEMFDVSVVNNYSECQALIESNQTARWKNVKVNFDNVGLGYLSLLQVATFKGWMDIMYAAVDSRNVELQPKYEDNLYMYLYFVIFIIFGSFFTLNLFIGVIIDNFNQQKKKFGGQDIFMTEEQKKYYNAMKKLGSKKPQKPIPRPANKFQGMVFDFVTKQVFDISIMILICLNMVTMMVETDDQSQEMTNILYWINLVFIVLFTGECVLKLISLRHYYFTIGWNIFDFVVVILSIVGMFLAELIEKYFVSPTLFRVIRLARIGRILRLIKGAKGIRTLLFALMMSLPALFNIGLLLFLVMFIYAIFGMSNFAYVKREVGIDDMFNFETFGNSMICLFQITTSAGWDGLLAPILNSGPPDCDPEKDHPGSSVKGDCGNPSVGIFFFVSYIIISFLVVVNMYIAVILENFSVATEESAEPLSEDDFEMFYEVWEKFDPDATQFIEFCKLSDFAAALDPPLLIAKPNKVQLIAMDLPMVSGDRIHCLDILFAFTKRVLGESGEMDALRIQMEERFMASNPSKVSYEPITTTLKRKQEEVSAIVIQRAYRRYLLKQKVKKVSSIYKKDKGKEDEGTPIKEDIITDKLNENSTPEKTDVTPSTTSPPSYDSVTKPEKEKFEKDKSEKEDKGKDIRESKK
Method in brief: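 NaV channels, transiently transfected HEK293T cells, whole-cell, 16–24 h after seeding. Pipette (mM): 140 CsF, 1 EGTA, 10 NaCl, 10 HEPES, pH 7.4. Bath (mM): 140 NaCl, 5 KCl, 2 CaCl2, 1 MgCl2, 10 glucose, 10 HEPES, pH 7.4. Bath with 0.1% DMSO applied before 10 μM test compound. Inhibition ratios compared by unpaired t-test, n = 5.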

KV4.3 = target: T2, KV4.3 (Rattus norvegicus, UniProt Q62897); test: whole-cell patch-clamp, off-target channel, 10 μM compound
T2 sequence (Q62897 1-611 isoform Q62897-3): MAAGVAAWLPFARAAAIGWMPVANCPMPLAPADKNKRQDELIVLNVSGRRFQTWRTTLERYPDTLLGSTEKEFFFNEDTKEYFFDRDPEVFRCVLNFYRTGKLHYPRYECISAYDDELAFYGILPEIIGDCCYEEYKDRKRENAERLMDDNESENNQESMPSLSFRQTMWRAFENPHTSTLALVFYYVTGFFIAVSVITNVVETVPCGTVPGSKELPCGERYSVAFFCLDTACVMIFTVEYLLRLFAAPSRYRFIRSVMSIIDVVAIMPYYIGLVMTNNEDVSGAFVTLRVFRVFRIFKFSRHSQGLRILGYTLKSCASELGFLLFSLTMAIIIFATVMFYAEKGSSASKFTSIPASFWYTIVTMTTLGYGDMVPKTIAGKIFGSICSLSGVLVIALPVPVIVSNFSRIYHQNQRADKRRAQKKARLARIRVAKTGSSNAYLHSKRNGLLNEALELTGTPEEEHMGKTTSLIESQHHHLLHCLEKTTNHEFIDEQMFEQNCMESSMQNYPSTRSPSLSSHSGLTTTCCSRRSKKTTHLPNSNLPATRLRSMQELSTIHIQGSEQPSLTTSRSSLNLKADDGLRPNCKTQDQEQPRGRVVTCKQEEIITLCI
Method in brief: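 KV channels in transiently transfected HEK293T cells, whole-cell. Pipette (mM): 140 KCl, 2.5 MgCl2, 11 EGTA, 10 HEPES, pH 7.4. Bath (mM): 145 NaCl, 2.8 KCl, 2 CaCl2, 1 MgCl2, 10 glucose, 10 HEPES, pH 7.4. 0.1% DMSO bath applied, then 10 μM test compound. DMSO vs compound inhibition ratio compared by unpaired t-test, n = 5.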

HV1 = target: T3, HV1 (Homo sapiens, UniProt Q96D96); test: whole-cell patch-clamp, off-target channel, 10 μM compound; conditions: vs 0.1% DMSO
T3 sequence (Q96D96 1-273): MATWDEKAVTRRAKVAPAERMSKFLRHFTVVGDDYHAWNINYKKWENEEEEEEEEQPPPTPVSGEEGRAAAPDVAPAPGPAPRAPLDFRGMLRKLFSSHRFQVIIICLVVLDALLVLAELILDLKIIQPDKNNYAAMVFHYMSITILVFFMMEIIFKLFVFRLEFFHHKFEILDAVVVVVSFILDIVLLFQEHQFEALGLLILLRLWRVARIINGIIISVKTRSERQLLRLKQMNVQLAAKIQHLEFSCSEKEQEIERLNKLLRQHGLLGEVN
Method in brief: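 HV1 in transfected HEK293T cells, whole-cell. Pipette (mM): 120 CsCl, 100 MES, pH 5.5. Bath (mM): 150 NaCl, 5 KCl, 1 MgCl2, 2 CaCl2, 10 glucose, 100 HEPES, pH 7.2. Bath with 0.1% DMSO applied before 10 μM test compound. Inhibition ratios compared by unpaired t-test, n = 5.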

PAC = PAC (Homo sapiens, UniProt Q9H813); test: whole-cell patch-clamp, off-target channel, 10 μM compound; conditions: vs 0.1% DMSO
Sequence of PAC (Q9H813 whole entry): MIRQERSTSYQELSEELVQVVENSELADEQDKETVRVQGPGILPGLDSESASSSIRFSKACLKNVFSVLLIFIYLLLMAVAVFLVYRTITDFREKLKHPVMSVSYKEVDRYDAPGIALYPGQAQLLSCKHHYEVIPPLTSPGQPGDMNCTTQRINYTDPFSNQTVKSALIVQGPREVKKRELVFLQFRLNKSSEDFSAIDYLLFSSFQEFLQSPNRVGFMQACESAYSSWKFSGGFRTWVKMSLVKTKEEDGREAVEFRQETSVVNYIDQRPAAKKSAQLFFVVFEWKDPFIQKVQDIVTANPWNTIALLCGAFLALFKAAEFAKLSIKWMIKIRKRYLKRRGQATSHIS
Method in brief: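 PAC in transfected HEK293T cells, whole-cell. Pipette (mM): 135 CsCl, 1 MgCl2, 2 CaCl2, 10 HEPES, 5 EGTA, 4 Mg-ATP, pH 7.2. NaCl-based bath buffered with 10 mM HEPES (pH 7.3) or 5 mM Na3-citrate (pH 5.5). 0.1% DMSO bath applied before 10 μM test compound. Inhibition ratios compared by unpaired t-test, n = 5.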

Compound | effect on pH 5.5-evoked mOtop2 currents (mouse Otop2 (mOtop2)) | sensitivity of channel to compound (NaV1.2) | inhibition ratio (KV4.3) [%] | sensitivity of channel to compound (HV1) | sensitivity of channel to compound (PAC) | sensitivity of channel to compound (KV4.3; vs 0.1% DMSO)
CC(C)c1noc2ncc(C(=O)c3ccccc3O)cc12 [HIMOP, (2-hydroxyphenyl)-(3-propan-2-yl-5-isoxazolo[5,4-b]pyridinyl)methanone] | did not affect | completely resistant | 12.9 | completely resistant | completely resistant | 
Cc1ccc(C(=O)Nc2ccc3ccccc3c2)o1 [MFaN, 5-methyl-N-2-naphthyl-2-furamide] | did not affect | completely resistant | 7.0 | completely resistant | completely resistant | 
Cc1cc(NC(=O)c2ccc(Br)o2)ccc1NC(=O)c1ccco1 [B2FAMP, 5-Bromo-N-[4-(2-furoylamino)-3-methylphenyl]-2-furamide] | did not affect | completely resistant |  | completely resistant | completely resistant | completely resistant
